From ChEMBL document CHEMBL4270612, “Discovery of dual GyrB/ParE inhibitors active against Gram-negative bacteria” (Eur J Med Chem, 2018)
In brackets after ≈: the same amount, converted by molar mass.

What was measured:
[1] = biological target: DNA gyrase subunit B (Escherichia coli, UniProt P0AES6); assay: Inhibition of Escherichia coli GyrB (1 to 220 residues) expressed in Escherichia coli BL21(DE3)
[2] = system: Pseudomonas aeruginosa; assay: Antibacterial activity against Pseudomonas aeruginosa PAO1 after 24 hrs by broth microdilution method; format: functional; settings: PAO1, 24 h
In short: (§1)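 Broth microdilution per CLSI. Bacterial suspension adjusted to 1×10^6 CFU/mL in cation-adjusted Mueller–Hinton broth and mixed 1:1 with 2-fold serial compound dilutions. Final DMSO 2.5% v/v. Plates incubated at 35 °C with shaking at 140 rpm for 24 h.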

[3] = system: Escherichia coli; assay: Antibacterial activity against tolC deficient Escherichia coli after 24 hrs by broth microdilution method; format: functional
In short: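 Broth microdilution per CLSI guidelines. Inoculum adjusted to 1×10^6 CFU/mL in cation-adjusted Mueller–Hinton broth, added 1:1 to 2-fold serial compound dilutions; final DMSO 2.5% v/v. Plates incubated 35 °C, 140 rpm, 24 h.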

[4] = system: Pseudomonas aeruginosa; assay: Antibacterial activity against Pseudomonas aeruginosa harboring MexABCDXY deletion mutant after 24 hrs by broth microdilution method; format: functional
In short: (§2)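 Broth microdilution per CLSI. Bacterial suspensions adjusted to 1×10^6 CFU/mL in cation-adjusted Mueller–Hinton broth, mixed 1:1 with 2-fold serial compound dilutions (final DMSO 2.5% v/v). Incubation 35 °C, 140 rpm, 24 h.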

[5] = system: Escherichia coli; assay: Antibacterial activity against Escherichia coli after 24 hrs by broth microdilution method; format: functional; in short: as §1
[6] = biological target: DNA topoisomerase 4 subunit B (Escherichia coli K-12, UniProt P20083); assay: Inhibition of Escherichia coli ParE
[7] = Dissociation constant, pKa of compound by pH metric method; format: physicochemical
In short: (§3)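 Potentiometric (pH-metric) titration on an automated titrator, Gold Standard pH metric assay, run in triplicate.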

[8] = system: Escherichia coli; assay: Selectivity ratio of IC50 for Escherichia coli ParE to IC50 for Escherichia coli GyrB (1 to 220 residues) expressed in Escherichia coli BL21(DE3)
[9] = system: Staphylococcus aureus; assay: Antibacterial activity against methicillin-resistant Staphylococcus aureus USA100 after 24 hrs by broth microdilution method; format: functional; settings: USA100, 24 h; in short: as §2
[10] = system: Acinetobacter baumannii; assay: Antibacterial activity against Acinetobacter baumannii ARC3495 after 24 hrs by broth microdilution method; format: functional; settings: ARC3495, 24 h; in short: as §1
[11] = system: Enterobacter cloacae; assay: Antibacterial activity against Enterobacter cloacae ARC3528 after 24 hrs by broth microdilution method; format: functional; settings: ARC3528, 24 h; in short: as §1
[12] = system: Staphylococcus aureus; assay: Antibacterial activity against Staphylococcus aureus ATCC 29213 after 24 hrs in presence of 2% human albumin by broth microdilution method; format: functional; settings: ATCC 29213, 24 h
[13] = system: Haemophilus influenzae; assay: Antibacterial activity against Haemophilus influenzae ATCC 49247 after 24 hrs by broth microdilution method; format: functional; settings: ATCC 49247, 24 h; in short: as §1
[14] = system: Enterococcus faecalis; assay: Antibacterial activity against Enterococcus faecalis ATCC 29212 after 24 hrs by broth microdilution method; format: functional; settings: ATCC 29212, 24 h; in short: as §1
[15] = system: Staphylococcus aureus; assay: Antibacterial activity against Staphylococcus aureus ATCC 29213 after 24 hrs by broth microdilution method; format: functional; settings: ATCC 29213, 24 h; in short: as §1
[16] = system: Klebsiella pneumoniae; assay: Antibacterial activity against Klebsiella pneumoniae ARC1865 after 24 hrs by broth microdilution method; format: functional; settings: ARC1865, 24 h; in short: as §1
[17] = system: Candida albicans; assay: Antifungal activity against Candida albicans ATCC 90028 after 24 hrs by broth microdilution method; format: functional; settings: ATCC 90028, 24 h
[18] = system: Streptococcus pneumoniae; assay: Antibacterial activity against Streptococcus pneumoniae ATCC 49619 after 24 hrs by broth microdilution method; format: functional; settings: ATCC 49619, 24 h; in short: as §1
[19] = system: Staphylococcus aureus; assay: Antibacterial activity against methicillin-resistant Staphylococcus aureus FQ-R after 24 hrs by broth microdilution method; format: functional; in short: as §2
[20] = Growth inhibition of human A549 cells; format: cell-based
[21] = Dissociation constant, basic pKa of compound by pH metric method; format: physicochemical; in short: as §3
[22] = Dissociation constant, acidic pKa of compound by pH metric method; format: physicochemical; in short: as §3

Chain of DNA topoisomerase 4 subunit B (P20083 whole entry): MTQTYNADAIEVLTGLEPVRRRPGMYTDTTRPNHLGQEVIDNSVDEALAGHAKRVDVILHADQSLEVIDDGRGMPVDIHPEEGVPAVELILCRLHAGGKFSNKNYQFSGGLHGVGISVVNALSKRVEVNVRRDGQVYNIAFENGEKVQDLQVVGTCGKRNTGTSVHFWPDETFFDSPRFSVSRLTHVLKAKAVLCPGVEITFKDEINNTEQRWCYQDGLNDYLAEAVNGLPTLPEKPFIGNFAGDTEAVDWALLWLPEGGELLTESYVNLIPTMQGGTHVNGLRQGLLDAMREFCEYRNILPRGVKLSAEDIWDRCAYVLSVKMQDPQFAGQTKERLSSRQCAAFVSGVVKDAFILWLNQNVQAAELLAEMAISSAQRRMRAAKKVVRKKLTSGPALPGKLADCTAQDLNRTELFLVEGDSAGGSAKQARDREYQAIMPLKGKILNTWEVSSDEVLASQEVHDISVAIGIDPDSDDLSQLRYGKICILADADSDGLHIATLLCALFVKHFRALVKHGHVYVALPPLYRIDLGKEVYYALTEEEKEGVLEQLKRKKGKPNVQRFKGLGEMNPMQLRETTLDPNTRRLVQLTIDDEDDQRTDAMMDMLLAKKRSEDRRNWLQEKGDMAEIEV

CCNC(=O)Nc1cc(-c2nc(C(F)(F)F)cs2)c(-c2cncc(C(=O)O)c2)cn1
IC50 [1]: 6 nM
MIC [2]: > 100 µg/mL
MIC [3]: > 100 µg/mL
MIC [4]: > 100 µg/mL
MIC [5]: > 100 µg/mL
IC50 [6]: 700 nM
pKa [7]: 3.5
Ratio IC50 [8]: 100

CC(C)(O/N=C(\C(=O)N[C@@H]1C(=O)N2C(C(=O)[O-])=C(C[n+]3ccccc3)CS[C@H]12)c1csc(N)n1)C(=O)O [CEFTAZIDIME]
MIC [9]: > 32 µg/mL
MIC [10]: > 32 µg/mL
MIC [11]: > 32 µg/mL
MIC [12]: 16 µg/mL
MIC [13]: 0.25 µg/mL (≈ 0.457 µM)
MIC [14]: > 32 µg/mL
MIC [15]: 16 µg/mL (≈ 29.3 µM)
MIC [16]: 0.25 µg/mL (≈ 0.457 µM)
MIC [17]: > 32 µg/mL
MIC [18]: 0.5 µg/mL (≈ 0.915 µM)
MIC [19]: > 32 µg/mL

CCNC(=O)Nc1cc(-c2nc(C(F)(F)F)cs2)c(-c2cc3ncccc3nc2N2CC3CCCC(C2)N3)cn1
GI50 [20]: > 50000 nM
IC50 [1]: 14 nM
MIC [2]: > 60 µg/mL
MIC [3]: 0.28 µg/mL (≈ 0.492 µM)
MIC [4]: 0.55 µg/mL (≈ 0.967 µM)
MIC [5]: 9.09 µg/mL (≈ 16 µM)
IC50 [6]: 25 nM
pKa [7]: 9.2

CCNC(=O)Nc1cc(-c2nc(C(F)(F)F)cs2)c(-c2cc3ncccc3nc2N2CC3CCC2CN3)cn1 (centres undefined)
IC50 [1]: 8 nM
MIC [2]: > 60 µg/mL
MIC [3]: 1.1 µg/mL (≈ 1.98 µM)
MIC [4]: 0.55 µg/mL (≈ 0.992 µM)
MIC [5]: 8.87 µg/mL (≈ 16 µM)
IC50 [6]: 21 nM
pKa [7]: 9.2

CCNC(=O)Nc1cc(-c2nc(C(F)(F)F)cs2)c(-c2cc(-c3nnn[nH]3)cnc2N2C3CCC2CN(C)C3)cn1
IC50 [1]: 9 nM
MIC [2]: > 50 µg/mL
pKa [21]: 7.8
MIC [3]: 36 µg/mL (≈ 61.5 µM)
MIC [4]: > 50 µg/mL
MIC [5]: > 50 µg/mL
pKa [22]: 3.6
IC50 [6]: 4 nM

CCNC(=O)Nc1cc(-c2nc(C(F)(F)F)cs2)c(-c2cnc3cccnc3c2)cn1
IC50 [1]: 4 nM
MIC [2]: > 25 µg/mL
MIC [3]: 0.44 µg/mL (≈ 0.99 µM)
MIC [4]: > 25 µg/mL
MIC [5]: > 25 µg/mL
IC50 [6]: 2010 nM

CCNC(=O)Nc1cc(-c2nc(C(F)(F)F)cs2)c(-c2cc3ncccc3nc2N2CCC(N)CC2)cn1
GI50 [20]: > 50000 nM
IC50 [1]: 6 nM
MIC [2]: 67.8 µg/mL (≈ 125 µM)
MIC [3]: 0.54 µg/mL (≈ 0.995 µM)
MIC [4]: 0.54 µg/mL (≈ 0.995 µM)
MIC [5]: 16.8 µg/mL (≈ 31 µM)
IC50 [6]: 49 nM
pKa [7]: 9.3

CCNC(=O)Nc1cc(-c2nc(C(F)(F)F)cs2)c(-c2cc(C(=O)NS(C)(=O)=O)cnc2N2C3CCC2CN(C)C3)cn1
IC50 [1]: 8 nM
MIC [2]: > 50 µg/mL
pKa [21]: 7.6
MIC [3]: > 50 µg/mL
MIC [4]: > 50 µg/mL
MIC [5]: > 50 µg/mL
pKa [22]: 3.2
IC50 [6]: 9 nM
